From article PMC11293336 (Cell Reports Medicine, 2024)

How the values were obtained:
[1] = Plasma pharmacokinetics of oral terameprocol, GATOR trial; type: in vivo, human; details: for AUC(0-inf): AUCINF
[2] = test system: recurrent high-grade glioma; assay: Tumor response and survival, GATOR trial; type: in vivo, human; details: oral, 19 participants
Method in brief: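 Oral dosing 1,200–6,000 mg/day, days 1–5 every 28 days, in recurrent grade III–IV glioma. OS ran from registration to death from any cause, censored at last known alive. PFS ran from registration to progression, censored if still on treatment or at last progression-free date. Medians by Kaplan–Meier; confidence intervals by Brookmeyer-Crowley method.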

[3] = test system: dogs; assay: 28-day oral toxicity study in dogs; type: in vivo, Beagle Dog; details: continuous 28-day schedule
[4] = IV 1,700 mg/day (MTD), 5 days/month; cited from earlier work
[5] = test system: patients with recurrent high-grade gliomas; details: IV; cited from earlier work
[6] = test system: recurrent high-grade gliomas; details: IV; cited from earlier work
[7] = test system: refractory head and neck cancer; details: intratumoral, three weekly doses at 10–15 mg/cm; cited from earlier work
[8] = test system: advanced acute myeloid leukemia or myelodysplastic syndrome; details: intravenous; cited from earlier work
[9] = oral 6,000 mg fed, cycle 1 day 4, actual values of 2 patients

Molecule `COc1ccc(C[C@@H](C)[C@@H](C)Cc2ccc(OC)c(OC)c2)cc1OC` [terameprocol, meso-tetra-O-methyl nordihydroguaiaretic acid] has a Cmax ([1]; human, plasma, po, 1200 mg, Cmax, oral 1,200 mg fasted, cycle 1 day 1, mean ± SD) of 30 ± 10 ng/mL, a Cmax ([1]; human, plasma, po, 1200 mg, Cmax, oral 1,200 mg fasted, cycle 1 day 4, mean ± SD) of 30 ± 30 ng/mL and a half-life ([1]; human, plasma, po, 1200 mg, T1/2, oral 1,200 mg fasted, cycle 1 day 1, 1 patient) of 1.9 h. The Cmax ([1]; human, plasma, po, 2400 mg, Cmax, oral 2,400 mg fasted, cycle 1 day 1, mean ± SD) was 100 ± 50 ng/mL, the Cmax ([1]; human, plasma, po, 2400 mg, Cmax, oral 2,400 mg fasted, cycle 1 day 4, mean ± SD) was 100 ± 60 ng/mL and the half-life ([1]; human, plasma, po, 2400 mg, T1/2, oral 2,400 mg fasted, cycle 1 day 4, mean ± SD) was 24.8 ± 6.2 h. For the same molecule, the Cmax ([1]; human, plasma, po, 3600 mg, Cmax, oral 3,600 mg fasted, cycle 1 day 1, mean ± SD) was 280 ± 190 ng/mL, the Cmax ([1]; human, plasma, po, 3600 mg, Cmax, oral 3,600 mg fasted, cycle 1 day 4, mean ± SD) was 250 ± 140 ng/mL and the half-life ([1]; human, plasma, po, 3600 mg, T1/2, oral 3,600 mg fasted, cycle 1 day 1, mean ± SD) was 6 ± 0.6 h. For the same molecule, the half-life ([1]; human, plasma, po, 3600 mg, T1/2, oral 3,600 mg fasted, cycle 1 day 4, mean ± SD) was 6.5 ± 0.8 h, the Cmax ([1]; human, plasma, po, 4800 mg, Cmax, oral 4,800 mg fed, cycle 1 day 4, 1 patient) was 230 ng/mL and the half-life ([1]; human, plasma, po, 4800 mg, T1/2, oral 4,800 mg fed, cycle 1 day 4, 1 patient) was 10.7 h. For the same molecule, the Tmax ([1]; human, plasma, po, 4800 mg, oral 4,800 mg fed, cycle 1 day 4, 1 patient) was 5.9 h, the AUC(0-inf) ([1]; human, plasma, po, 6000 mg, oral 6,000 mg fasted, cycle 1 day 1, 1 patient) was 1900 ng·h/mL and the AUC(0-inf) ([1]; human, plasma, po, 6000 mg, oral 6,000 mg fed, cycle 1 day 1, mean ± SD) was 2400 ± 1800 ng·h/mL. For the same molecule, the Cmax ([1]; human, plasma, po, 6000 mg, Cmax, oral 6,000 mg fasted, cycle 1 day 1, mean ± SD) was 200 ± 120 ng/mL, the Cmax ([1]; human, plasma, po, 6000 mg, Cmax, oral 6,000 mg fed, cycle 1 day 1, mean ± SD) was 330 ± 310 ng/mL and the Cmax ([1]; human, plasma, po, 6000 mg, Cmax, oral 6,000 mg fed, cycle 1 day 4, mean ± SD) was 600 ± 570 ng/mL. For the same molecule, the half-life ([1]; human, plasma, po, 6000 mg, T1/2, oral 6,000 mg fasted, cycle 1 day 4, 1 patient) was 14.9 h, the half-life ([1]; human, plasma, po, 6000 mg, T1/2, oral 6,000 mg fed, cycle 1 day 1, mean ± SD) was 6.6 ± 2.2 h and the Tmax ([1]; human, plasma, po, 6000 mg, oral 6,000 mg fasted, cycle 1 day 1, median (range; n)) was 4 h. The Tmax ([1]; human, plasma, po, 6000 mg, oral 6,000 mg fed, cycle 1 day 1, median (range; n)) was 4.1 h, the Tmax ([1]; human, plasma, po, 6000 mg, oral 6,000 mg fed, cycle 1 day 4, median (range; n)) was 8 h and the T1/2 ([1]; oral 1,200 mg fasted, cycle 1 day 4, actual values of 2 patients) was 3.1 h. For the same molecule, the AUCINF ([1]; oral 2,400 mg fasted, cycle 1 day 1, actual values of 2 patients) was 0.7 μg∗h/mL, the T1/2 ([1]; oral 6,000 mg fasted, cycle 1 day 1, actual values of 2 patients) was 14.9 h and the Cmax ([1]; oral 6,000 mg fasted, cycle 1 day 4, actual values of 2 patients) was 150 ng/mL. The AUCINF [1, 9] was 4.4 μg∗h/mL, the T1/2 [1, 9] was 6.5 h and the “partial or complete responses” value [2] was “no partial or complete responses”. For the same molecule, the tolerability [3] was “well tolerated”, the “median AUC” value [4] was 31.3 μg∗h/mL and the myelosuppression [5] was “nor did terameprocol cause significant myelosuppression”. The objective responses [6] was “no objective responses”, the “total necrosis of the injection site, patients” value [7] was 2/3 and the stable disease [8] was “five”.
